Like-named read-outs stand apart in the source and are kept apart here.
Assays:
[1] = tested on: WiDR cells; assay: MTT cytotoxicity assay on WiDR colorectal cancer cells; format: cell-based; conditions: for IC50: Homo sapiens, WiDr, 24 h; for SI (selectivity index): ratio of IC50 in Vero versus that in WiDR cells, selective if >3
Method in brief: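 WiDR cells grown in RPMI 1640 with 0.1 mg/mL streptomycin (5% CO2, 37°C); confluent cells seeded 1×10^4/well for 24 h, then exposed 24 h to test compound (1% DMSO solution diluted in medium) at 3.906–500 µg/mL. MTT 4 h, formazan dissolved overnight in 10% SDS/0.01 N HCl, A595. Viability vs untreated and cell-free controls; IC50 by probit, mean of three experiments; SI = Vero IC50/WiDR IC50.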

[2] = IC50 slightly higher than that of chloroquine; cited from earlier work

Row | Compound | IC50 ([1]; read-out: IC50 (µM) WiDR) [µM] | IC50 ([1]; read-out: IC50 (µg/mL) WiDR) [µg/mL] | cytotoxicity category (CSIR criteria) ([1]; WiDR cell line) | cytotoxic activity (in words) ([1]; WiDR cells, MTT) | SI (selectivity index) [1] | SI (selectivity index) ([1]; listed as compound 5) | antimalarial activity [2]
1 | O=c1c2ccc(O)cc2oc2c(O)c(O)ccc12 [Compound 5, 3,4,6-trihydroxyxanthone] | 37.8 ± 10.6 | 9.23 ± 2.58 | moderate (moderate (6.25 µg/mL < mean IC50 <15 µg/mL)) | exhibited cytotoxic activity | 66.39 | 66.40 | good antimalarial activity
2 | COc1cccc2c1C(=O)c1c(O)c3c(c(O)c1C2=O)C[C@@](O)(C(=O)CO)C[C@@H]3O[C@H]1C[C@H](N)[C@H](O)[C@H](C)O1 [Doxorubicin, doxorubicin, reference compound] | 3.04 ± 0.184 | 1.65 ± 0.19 | – | – | 49.38 | – | –

Source: article PMC5774476 (Drug Design, Development and Therapy, 2018)
